Screening data as filed in PubChem BioAssay.
The list is not random: actives were taken first. Their share in the collection is about 9%.
M1 antagonist = M1 muscarinic receptor (rat) antagonism | actives 3.4% (n = 64,000) | P08482 | B-score at 10 µM | CHO-M1 cells, Fluo-4 calcium, ACh EC80 antagonist mode; hits give low values;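 active = calcium fluorescence response, raw or row-and-column corrected B-score, differing from the plate sample mean either way at a set confidence level, mostly lower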
Target sequence (P08482 whole entry, looked up): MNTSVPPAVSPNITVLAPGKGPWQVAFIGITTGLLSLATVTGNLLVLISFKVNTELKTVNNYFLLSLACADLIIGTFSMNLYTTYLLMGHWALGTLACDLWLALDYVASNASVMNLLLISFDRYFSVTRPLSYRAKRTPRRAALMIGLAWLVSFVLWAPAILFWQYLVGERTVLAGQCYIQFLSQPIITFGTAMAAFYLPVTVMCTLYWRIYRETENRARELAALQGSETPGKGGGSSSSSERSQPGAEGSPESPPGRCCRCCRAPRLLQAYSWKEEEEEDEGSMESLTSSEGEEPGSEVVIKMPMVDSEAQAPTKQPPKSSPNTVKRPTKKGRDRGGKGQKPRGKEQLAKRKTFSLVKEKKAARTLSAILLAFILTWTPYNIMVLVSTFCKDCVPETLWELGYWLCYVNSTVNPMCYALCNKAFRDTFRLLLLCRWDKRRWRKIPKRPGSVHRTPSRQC
mHtt clearance = compounds clearing mutant huntingtin protein | HeLa Exon1htt(103Q)mCFP, aggregate imaging; zero = plate's median compound well | inhibition, % at 1.5 µM | actives 0.42% (n = 47,000) | AID 853;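 active = inhibition of aggregate fluorescence above about 70%, also judged a hit by eye on the cell image, limit read from the data, passing the limit was not always enough; inconclusive = no rule stated for this call; inactive = not judged a hit on image review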;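 note: cells exposed to compound for three days before fixation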
AP complement = orthogonal test for alternative complement pathway inhibitors | Human serum alternative complement pathway, LPS-coated ELISA, C3 deposition; tested in compound mixtures | inhibition, % at 5 µM | actives 0.08% (n = 62,000);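 active = inhibition above 30% in each of the two pooled mixtures holding the compound, so the lower value exceeds 30%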;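 note: 0% = serum in Mg-EGTA without compound and 100% = EDTA serum blank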
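Test system: human serum alternative complement pathway, C3 deposition on LPS-coated wells; also added: Plate-bound LPS; doses: 5 µM per compound in ten-compound mixtures; schedule: 1 h at 37 °C; detection: Anti-C3 ELISA, OD 450 nm; evaluation: percent inhibition of C3 deposition onto LPS; repeats: two pool placements per compound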
D1 allo mod = allosteric modulators of human D1 dopamine receptor. P21728. B-score at 10 µM. HEK293 D1, CRE-luciferase, dopamine EC30 potentiation; actives deviate in either direction. actives 5.9% (n = 58,000);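 active = luminescence count or its row- and column-corrected plate score outside the 99.7% band of the plate's sample wells, on either side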
M1 agonist = M1 muscarinic receptor agonism; actives 3% (n = 64,000); CHO-M1 cells, Fluo-4 calcium fluorescence, agonist mode; hits give high values; B-score at 10 µM;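 active = fluorescence rise, raw or as B-score row- and column-corrected plate score, outside the 99.7% band of its plate's samples, either direction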
M1 ag confirm = confirmation of rat M1 muscarinic receptor agonists; actives 19% (n = 1,700); CHO-M1 cells, Fluo-4 calcium fluorescence, agonist mode; actives lie on both sides; AID 1488; shares compounds with M1 agonist; fluorescence change (max-min) at 10 µM;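 active = fluorescence change differs from the solvent-only DMSO control mean at a set confidence level in both duplicate runs; inconclusive = differs from solvent-only control mean in just one of two runs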;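 note: an EC20 dose of acetylcholine follows compound addition during the same imaging run; raw fluorescence intensity difference in instrument units with no normalization to controls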
M4 ag counter = rat M4 muscarinic agonism, M1 counter-screen. shares compounds with M1 agonist. CHO M4/Gqi5 cells, Fluo-4 calcium fluorescence, agonist mode; actives lie on both sides. fluorescence change (max-min) at 10 µM. actives 9% (n = 1,700). AID 1741;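 active = fluorescence change differing from the plate's solvent-only control wells at 99.7% confidence in both duplicates, whether higher or lower; inconclusive = differs from solvent controls in only one of two duplicates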
* marks the source's active call; other numbers are inactive results.

Screening O=C1c2ccccc2N2C(=O)c3ccccc3C2N1Cc1ccco1 (centres undefined) returned M1 antagonist -0.78, mHtt clearance inconclusive, AP complement -1, D1 allo mod 1.6, M1 agonist 5.3*, M1 ag confirm 0.65 and M4 ag counter -28.
Screening CCCOc1ccc(C(=O)c2nc3c(n2O)CCCC3)cc1 returned M1 antagonist -0.1, AP complement -7, D1 allo mod 0.95 and M1 agonist -1.5.
Screening CC(C)(C)OC(=O)N[C@@H](Cc1ccccc1)c1nnc(S(=O)(=O)Cc2ccccc2)o1 returned M1 antagonist -0.6, AP complement 31*, D1 allo mod -0.5, M1 agonist 21*, M1 ag confirm -15 and M4 ag counter -41.
`CCCCCSc1nc2c(c(=O)[nH]c(=O)n2C)n1C` gave M1 antagonist 0.025, mHtt clearance 9, AP complement 12, D1 allo mod 2.5 and M1 agonist 2.7.
O=C(NCCn1cccc1)c1cccc2ccccc12 was read as M1 antagonist -0.013, mHtt clearance -28, AP complement 30, D1 allo mod -0.22, M1 agonist 5.7*, M1 ag confirm -31* and M4 ag counter -54.
Screening O=C(NCc1cccnc1)c1cc(S(=O)(=O)N2CCCCC2)ccc1Cl returned M1 antagonist -0.25, mHtt clearance -69, AP complement -17, D1 allo mod 0.92 and M1 agonist -0.57.
For CCCOc1nc2c(c(=O)n(C)c(=O)n2C)n1Cc1cccc2ccccc12 the results were M1 antagonist -0.7, mHtt clearance 54, AP complement 20, D1 allo mod -0.95, M1 agonist 3.6*, M1 ag confirm inconclusive and M4 ag counter -32.
`O=C(NC1CCCCCC1)C1CCN(S(=O)(=O)c2ccccc2)CC1` gave M1 antagonist 0.73, mHtt clearance -7, AP complement 12, D1 allo mod -0.11, M1 agonist 6.5*, M1 ag confirm inconclusive and M4 ag counter inconclusive.
For CN(C)S(=O)(=O)c1ccc(NC(=O)CN2CCN(C(c3ccccc3)c3ccccc3)CC2)cc1 the results were mHtt clearance 50.
For CC(C(=O)OCc1nnc(-c2ccccc2)o1)N1C(=O)c2ccccc2C1=O (centres undefined) the results were M1 antagonist -0.031, AP complement 14, M1 agonist -2.2*, M1 ag confirm -3.9 and M4 ag counter -31.
For Cn1ccnc1Sc1nc2ccccc2nc1NS(=O)(=O)c1ccccc1 the results were M1 antagonist -0.11, AP complement 9, D1 allo mod 0.011 and M1 agonist -0.53.
Screening COc1ccc(-c2ccc(-c3noc(C4CCCCC4)n3)c(OC)n2)cc1 returned M1 antagonist -1.1, AP complement 6, D1 allo mod 0.18, M1 agonist 3.9*, M1 ag confirm -11 and M4 ag counter inconclusive.
`c1csc(C2=Nn3c(nnc3-c3ccncc3)SC2)c1` gave mHtt clearance 62.
`N#Cc1c(NCCO)nc(NCc2ccccc2)c2c1CCN(Cc1ccccc1)C2` gave M1 antagonist -1.3, AP complement 9, M1 agonist 3.3*, M1 ag confirm -3.8 and M4 ag counter -4.3.
COc1cc(C(=O)Nc2cc(C)ccn2)cc(OC)c1OC was read as M1 antagonist -0.01, mHtt clearance inconclusive, AP complement 12, D1 allo mod 1.7 and M1 agonist -0.21.
Screening COc1cc(OC)cc(C(=O)N2CCN(c3ncccn3)CC2)c1 returned M1 antagonist -0.42, AP complement 7, D1 allo mod 0.95 and M1 agonist 0.2.
For Cc1csc(NC(=O)c2sc3nc(-c4cccs4)ccc3c2N)n1 the results were M1 antagonist -1.3, mHtt clearance 18, AP complement 3, D1 allo mod -2.8*, M1 agonist 54*, M1 ag confirm inconclusive and M4 ag counter inconclusive.
For CC(=O)c1c(C)[nH]c(C(=O)NCCc2cccc(C)c2)c1C the results were M1 antagonist -0.1, AP complement 2, D1 allo mod -2.7*, M1 agonist -2.4*, M1 ag confirm inconclusive and M4 ag counter inconclusive.
For CCCCCNC(=O)C(C#N)c1nc2ccccc2nc1N1CCCC1 (centres undefined) the results were M1 antagonist -2.4*, mHtt clearance 8, AP complement 15, D1 allo mod 0.84, M1 agonist 282*, M1 ag confirm 1609* and M4 ag counter 1437*.
Screening c1ccc(Nc2nc(N3CCCCC3)nc(N3CCNCC3)n2)cc1 returned M1 antagonist 0.039, mHtt clearance 17, AP complement 6, D1 allo mod 0.86, M1 agonist 11*, M1 ag confirm -10 and M4 ag counter -23.
Screening O=c1c2ccccc2c(/C=N/n2cnnc2)c(O)n1-c1ccccc1 returned M1 antagonist -0.021, mHtt clearance 33, AP complement -5, D1 allo mod -0.36, M1 agonist 9*, M1 ag confirm 149* and M4 ag counter 123*.
`CCCCc1n[nH]c2c1/C(=N/O)CC(c1ccccc1)C2` (centres undefined) gave M1 antagonist 0.5, mHtt clearance 5, AP complement 17, D1 allo mod -0.46 and M1 agonist -0.47.
`CCOC(=O)N1CCN(S(=O)(=O)c2cc(Cl)c(OC)cc2Cl)CC1` gave M1 antagonist 0.043, mHtt clearance -25, AP complement -3, D1 allo mod 0.94 and M1 agonist -0.26.
`CC(=O)N1CCc2cc(S(=O)(=O)Nc3cccc(C(F)(F)F)c3)ccc21` gave M1 antagonist -0.98, AP complement 8, D1 allo mod -1.3, M1 agonist 5.1*, M1 ag confirm -11 and M4 ag counter -34.
Screening COC(=O)c1cccc(C(=O)Nc2cnc3ccccc3c2)n1 returned M1 antagonist -0.44, mHtt clearance 29, AP complement 16, D1 allo mod -0.34, M1 agonist 3.7*, M1 ag confirm -11 and M4 ag counter inconclusive.
Screening COc1cc2c(cc1OC)-c1nnc(-c3cccs3)n1C1(CCCC1)C2 returned mHtt clearance -13.
Screening Clc1cccc2sc(-c3nnc(-c4ccccc4)o3)c(Cl)c12 returned mHtt clearance 48.
